Experiments:
[1] = folding enthalpy; higher = less favourable; fluorescence melt of hairpins on a sequencing array, two-state fit; conditions: sodium 0.088 M
Procedure, shortened: (§1)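 Cy3 signals were normalised both to pre-quench Cy3 and to control constructs. They came from library hairpins carrying annealed Cy3 and quencher oligos on a sequenced MiSeq flow cell, imaged in 50 mM Na-HEPES pH 8.0, 25 mM NaCl, in 2.5 °C steps up to 60 °C. Bootstrapped two-state fits gave melting temperature and folding enthalpy, and four replicates were combined by inverse variance. Fitted temperatures were then raised by 9.35 °C to match UV melts.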

[2] = melting temperature; fluorescence melt of hairpins on a sequencing array, two-state fit, raised by 9.35 °C to match UV melts; conditions: sodium 0.088 M
Procedure, shortened: as §1

| Sequence | folding enthalpy [1] | Tm [2] |
| --- | --- | --- |
| GACAACGAAAGTTGTGTC ((((((....)))..))) | -14.7 kcal/mol | 50.6 °C |
| GACAACGAAAGTTTCGTC ((((((....)))..))) | -14.1 kcal/mol | 32.8 °C |
| GACAACGGAAACGCTGTC ((((.((....)).)))) | -34.7 kcal/mol | 45.6 °C |
| GACAAGCCGAAAGGCGTC (((..(((....)))))) | -9.16 kcal/mol | 42.3 °C |
| GACAATCCGAAAGGAGTC (((..(((....)))))) | -17.2 kcal/mol | 32.7 °C |
| GACAATGGAAACATTGCC (.(((((....))))).) | -18.6 kcal/mol | 38.2 °C |
| GACAATGGAAACATTGTC (((((((....))))))) | -47.7 kcal/mol | 57 °C |
| GACAATGGAAACGTTGTC (((((.(....).))))) | -34.7 kcal/mol | 46.5 °C |
| GACACACGAAAGTGGGTC (((.(((....))).))) | -37.8 kcal/mol | 67.6 °C |
| GACACACGAAAGTGGTC (((.(((....)))))) | -20.7 kcal/mol | 49.7 °C |
| GACACAGGAAACTATGTC ((((.((....)).)))) | -24.5 kcal/mol | 29.9 °C |
| GACACAGGAAACTGCGTC (((.(((....))).))) | -23.4 kcal/mol | 45.3 °C |
| GACACCCGAAAGGGAGTC (((.(((....))).))) | -29.6 kcal/mol | 57.5 °C |
| GACACCGAAAGGTCAGTC ((((((....)))..))) | -12.5 kcal/mol | 35.9 °C |
| GACACCGAAAGGTGGGTC ((((((....)))..))) | -11.2 kcal/mol | 65.5 °C |
| GACACCGAAAGGTTTGTC ((((((....)))..))) | -15.1 kcal/mol | 38.3 °C |
| GACACCGCGAAAGCGGTC (((..(((....)))))) | -6.65 kcal/mol | 35.4 °C |
| GACACCGGAAACGACGTC (((..((....))..))) | -21.9 kcal/mol | 29.4 °C |
| GACACGACGAAAGTCGTC (((..(((....)))))) | -6.1 kcal/mol | 34.4 °C |
| GACACGGCGAAAGCCGTC (((..(((....)))))) | -6.25 kcal/mol | 32.9 °C |
| GACACGGGAAACCGTACC (..((((....))))..) | -8.11 kcal/mol | 27.9 °C |
| GACACGGGAAACCGTATC ((.((((....)))).)) | -14.5 kcal/mol | 35.2 °C |
| GACAGAGGAAACTCCGTC (((.(((....))).))) | -18.3 kcal/mol | 35 °C |

| Sequence | folding enthalpy [1] | Tm [2] |
| --- | --- | --- |
| GACAGCGAAAGCTAGGTC ((((((....)))..))) | -18.4 kcal/mol | 39.4 °C |
| GACAGCGAAAGCTCCGTC ((((((....)))..))) | -9.29 kcal/mol | 34.4 °C |
| GACAGCGAAAGCTGGTC ((((((....))).))) | -11.8 kcal/mol | 55 °C |
| GACAGCGGAAACACTGTC (((((.(....).))))) | -33.4 kcal/mol | 46.6 °C |
| GACAGCGGAAACGCCGTC (((.(((....))).))) | -18.6 kcal/mol | 50.6 °C |
| GACAGCGGAAACGTTGTC ((((.((....)).)))) | -37.2 kcal/mol | 51.9 °C |
| GACAGGCGAAAGCCGTC (((.(((....)))))) | -11.3 kcal/mol | 64.9 °C |
| GACAGGGAAACCTGTC ((((((....)))))) | -37.8 kcal/mol | 58.9 °C |
| GACAGGGGAAACCCTGCC (.(((((....))))).) | -13.8 kcal/mol | 46.4 °C |
| GACAGTGAAAACTGTC ((((((....)))))) | -28.6 kcal/mol | 56.4 °C |
| GACATACGAAAGTAAGTC (((.(((....))).))) | -29.7 kcal/mol | 42.7 °C |
| GACATAGCGAAAGCTGTC (((..(((....)))))) | -20.5 kcal/mol | 47.1 °C |
| GACATAGGAAACTATGTC (((((((....))))))) | -35.6 kcal/mol | 53.5 °C |
| GACATAGGAAACTGTGTC ((((.((....)).)))) | -40.5 kcal/mol | 44.4 °C |
| GACATCCGAAAGGACGTC (((.(((....))).))) | -37 kcal/mol | 49 °C |
| GACATCGGAAACGGTGTC ((((.((....)).)))) | -47 kcal/mol | 52.2 °C |
| GACATGGAAACATGTC ((((((....)))))) | -38.2 kcal/mol | 56 °C |
| GACATTGGAAACAACGTC (((.(((....))).))) | -23.2 kcal/mol | 34 °C |
| GACCAAACGAAAGTTGTC (((..(((....)))))) | -13.8 kcal/mol | 31 °C |
| GACCAACCGAAAGGTGTC (((..(((....)))))) | -13 kcal/mol | 35.5 °C |
| GACCAAGCGAAAGCTGTC (((..(((....)))))) | -13.5 kcal/mol | 37.2 °C |
| GACCAAGGAAACTTGGCC (.(((((....))))).) | -16.6 kcal/mol | 41.7 °C |
| GACCAAGGAAACTTGGTC (((((((....))))))) | -35.8 kcal/mol | 60.5 °C |

| Sequence | folding enthalpy [1] | Tm [2] |
| --- | --- | --- |
| GACCACGAAAGTGGTGTC ((((((....)))..))) | -12.2 kcal/mol | 55.4 °C |
| GACCACGGAAACATGGCC (.(((.(....).))).) | -9.89 kcal/mol | 24.4 °C |
| GACCACGGAAACATGGTC (((((.(....).))))) | -35.5 kcal/mol | 43.4 °C |
| GACCAGCGAAAGCTCGTC (((.(((....))).))) | -18.6 kcal/mol | 42.4 °C |
| GACCAGGAAACTGGTC ((((((....)))))) | -39 kcal/mol | 63.4 °C |
| GACCAGGGAAACCTGGCC (.(((((....))))).) | -15.2 kcal/mol | 45.5 °C |
| GACCATGCGAAAGCAGTC (((..(((....)))))) | -10.6 kcal/mol | 30.2 °C |
| GACCATGGAAACACGGTC ((((.((....)).)))) | -31.7 kcal/mol | 42.5 °C |
| GACCATGGAAACATGGCC (.(((((....))))).) | -15.2 kcal/mol | 46 °C |
| GACCCAACGAAAGTTGTC (((..(((....)))))) | -10.5 kcal/mol | 29 °C |
| GACCCACGAAAGTGAGTC (((.(((....))).))) | -31.2 kcal/mol | 51.2 °C |
| GACCCCCGAAAGGGGTC (((.(((....)))))) | -19.9 kcal/mol | 67.5 °C |
| GACCCCGAAAGGGGAGTC ((((((....)))..))) | -9.87 kcal/mol | 44.6 °C |
| GACCCCGAAAGGGGGGTC ((((((....)))..))) | -13.3 kcal/mol | 67.4 °C |
| GACCCCGAAAGGGTAGTC ((((((....)))..))) | -15 kcal/mol | 44.4 °C |
| GACCCCGCGAAAGCGGTC (((..(((....)))))) | -5.92 kcal/mol | 28 °C |
| GACCCCGGAAACGAGGCC (.((.((....)).)).) | -15 kcal/mol | 27.5 °C |
| GACCCCGGAAACGAGGTC ((((.((....)).)))) | -36.9 kcal/mol | 48 °C |
| GACCCCGGAAACGGAGTC (((.(((....))).))) | -31.4 kcal/mol | 47.2 °C |
| GACCCGCGAAAGCGCGTC (((.(((....))).))) | -21.9 kcal/mol | 47.8 °C |
| GACCCGGGAAACCAGGCC (.((.((....)).)).) | -10.8 kcal/mol | 24.7 °C |
| GACCCGGGAAACCAGGTC ((((.((....)).)))) | -27.5 kcal/mol | 45.8 °C |
| GACCCGGGAAACCGGACC (..((((....))))..) | -10.3 kcal/mol | 30.3 °C |

| Sequence | folding enthalpy [1] | Tm [2] |
| --- | --- | --- |
| GACCCGGGAAACTGGGTC (((((.(....).))))) | -37.3 kcal/mol | 59.2 °C |
| GACCCTGAAAAGGGTC ((((((....)))))) | -33.7 kcal/mol | 67.5 °C |
| GACCGAGGAAACTCAGTC (((.(((....))).))) | -21 kcal/mol | 34.4 °C |
| GACCGCCGAAAGGCGTC (((.(((....)))))) | -8.69 kcal/mol | 45.4 °C |
| GACCGCGAAAGCGGCGTC ((((((....)))..))) | -9.59 kcal/mol | 51.3 °C |
| GACCGCGAAAGCGTGTC ((((((....))).))) | -21.2 kcal/mol | 63.5 °C |
| GACCGGACGAAAGTCGTC (((..(((....)))))) | -12.1 kcal/mol | 37.1 °C |
| GACCGTACGAAAGTAGTC (((..(((....)))))) | -13.1 kcal/mol | 26.5 °C |
| GACCTAGGAAACTGGGTC ((((.((....)).)))) | -35 kcal/mol | 49.6 °C |
| GACCTCCCGAAAGGGGTC (((..(((....)))))) | -15.2 kcal/mol | 40 °C |
| GACCTCGGAAACAAGGTC (((((.(....).))))) | -32.1 kcal/mol | 40.9 °C |
| GACCTCGGAAACGGGGTC ((((.((....)).)))) | -46.4 kcal/mol | 55.9 °C |
| GACCTGACGAAAGTCGTC (((..(((....)))))) | -9.44 kcal/mol | 35.9 °C |
| GACCTGGGAAACCGGGTC ((((.((....)).)))) | -44.8 kcal/mol | 57.1 °C |
| GACCTTACGAAAGTAGTC (((..(((....)))))) | -11 kcal/mol | 25.2 °C |
| GACGAACGAAAGTTAGTC (((.(((....))).))) | -35.8 kcal/mol | 49.9 °C |
| GACGAAGCGAAAGCTGTC (((..(((....)))))) | -16.7 kcal/mol | 45.4 °C |
| GACGACCCGAAAGGGGTC (((..(((....)))))) | -10.1 kcal/mol | 42.3 °C |
| GACGACGAAAGTCTAGTC ((((((....)))..))) | -23.8 kcal/mol | 41.8 °C |
| GACGACGGAAACGTCACC (..((((....))))..) | -11.5 kcal/mol | 35.4 °C |
| GACGAGCGAAAGCTAGTC (((.(((....))).))) | -31 kcal/mol | 56.8 °C |
| GACGAGGGAAACCTTGTC (((.(((....))).))) | -31.4 kcal/mol | 48.1 °C |

From the array DNA melting data of Ke et al. (doi:10.1101/2024.01.08.574731)
